Assays:
Adenosylhomocysteinase [1] = biological target: T1, Adenosylhomocysteinase (Homo sapiens, UniProt P23526); test: Binding affinity for human placental S-adenosyl-homocysteine hydrolase
Method in brief: (§1)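 Recombinant human placental enzyme, purified to homogeneity, at 2 µM, preincubated at 37°C with inhibitor at various concentrations and times in 20 mM potassium phosphate pH 7.5, 1 mM EDTA. Ki and kinact come from a double reciprocal plot of pseudo-first-order inactivation rate versus 1/[I].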
Target sequence in this assay (P23526 whole entry): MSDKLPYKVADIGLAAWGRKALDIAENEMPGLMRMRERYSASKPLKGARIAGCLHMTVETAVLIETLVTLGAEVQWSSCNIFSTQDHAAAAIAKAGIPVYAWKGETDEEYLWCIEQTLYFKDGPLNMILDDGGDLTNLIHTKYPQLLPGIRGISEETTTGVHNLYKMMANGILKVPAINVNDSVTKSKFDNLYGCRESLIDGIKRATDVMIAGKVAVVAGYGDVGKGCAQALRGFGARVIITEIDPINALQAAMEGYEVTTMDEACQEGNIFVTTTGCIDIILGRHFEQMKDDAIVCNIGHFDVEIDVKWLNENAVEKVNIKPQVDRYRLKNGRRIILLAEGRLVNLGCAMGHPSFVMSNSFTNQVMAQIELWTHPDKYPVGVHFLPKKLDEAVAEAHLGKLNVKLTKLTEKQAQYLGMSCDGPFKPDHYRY

Adenosylhomocysteinase [2] = biological target: T1, Adenosylhomocysteinase; test: Inactivation rate constant for human placental S-adenosyl-homocysteine hydrolase; method in brief: as §1
Target sequence in this assay (P23526 2-432 limits assumed): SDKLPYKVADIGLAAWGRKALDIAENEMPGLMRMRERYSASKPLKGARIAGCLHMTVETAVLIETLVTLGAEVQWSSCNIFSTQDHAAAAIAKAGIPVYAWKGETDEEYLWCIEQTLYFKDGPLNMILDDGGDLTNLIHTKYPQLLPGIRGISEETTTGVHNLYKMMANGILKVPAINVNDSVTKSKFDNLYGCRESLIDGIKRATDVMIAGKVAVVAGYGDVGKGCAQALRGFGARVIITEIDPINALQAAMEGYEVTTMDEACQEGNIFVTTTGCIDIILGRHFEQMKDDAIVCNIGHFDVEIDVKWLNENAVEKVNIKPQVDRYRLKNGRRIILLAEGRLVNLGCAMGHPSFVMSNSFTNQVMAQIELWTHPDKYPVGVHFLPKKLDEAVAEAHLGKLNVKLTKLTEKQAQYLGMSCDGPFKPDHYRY

| Ki (Adenosylhomocysteinase [1]) [µM] | Kinact (Adenosylhomocysteinase [2]) [min⁻¹] | Compound |
| --- | --- | --- |
| 4 | 0.04 | Nc1ncnc2c1ncn2C1O[C@H](CS)[C@@H](O)[C@H]1O (stereo not given in full) |
| 96 | 0.05 | Nc1ncnc2c1ncn2C1O[C@@H](CSSC[C@H]2OC(n3cnc4c(N)ncnc43)[C@H](O)[C@@H]2O)[C@H](O)[C@@H]1O (stereo not given in full) |
| 19 | 0.05 | CSSC[C@H]1OC(n2cnc3c(N)ncnc32)[C@H](O)[C@@H]1O (stereo not given in full) |

| Compound | Ki (Adenosylhomocysteinase [1]) [µM] | Kinact (Adenosylhomocysteinase [2]) [min⁻¹] |
| --- | --- | --- |
| Nc1ncnc2c1ncn2C1O[C@H]([C@H]2CS2)[C@@H](O)[C@H]1O (stereo not given in full) | 50 | 0.03 |
| Nc1ncnc2c1ncn2C1OC([C@@H]2CS2)[C@@H](O)[C@H]1O (single isomer, unassigned) | 105 | 0.1 |

Reference: ChEMBL document CHEMBL1138650, “Inactivation of human S-adenosylhomocysteine hydrolase by covalent labeling of cysteine 195 with thionucleoside derivatives” (Bioorg Med Chem Lett, 2004)
